Measured values taken from ChEMBL document CHEMBL4715768, “Conjugation of N-acylhydrazone and 1,2,4-oxadiazole leads to the identification of active antimalarial agents” (Bioorg Med Chem, 2016).
The source made the active and inactive calls. No cut-off for these calls is given here.

Tests used:
[1] = test system: Plasmodium falciparum; test: (§1) Antimalarial activity against chloroquine-resistant blood stage Plasmodium falciparum W2 infected in human erythrocytes assessed as parasite growth inhibition at 10 ug/ml incubated for 24 hrs followed by [3H]-hypoxanthine addition and further incubated for 24 hrs followed by cooling and measured after 24 hrs by beta radiation counter analysis relative to control; assay type: functional; settings: W2, Erythrocyte, time 72 hrs
Outline: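 P. falciparum W2 grown in human O+ erythrocytes in RPMI 1640 with 10% human plasma, at 1% parasitemia and 2.5% hematocrit. Compounds diluted with 4% DMSO and medium, tested in triplicate. [3H]-hypoxanthine incorporation read; inhibition calculated against untreated parasites.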

[2] = test system: Plasmodium falciparum; test: as §1, with “inhibition” for “inhibition at 10 ug/ml”, “analysis” for “analysis relative to control”; assay type: functional, organism-based; settings: W2, Erythrocyte
Outline: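 W2 P. falciparum cultured in O+ human erythrocytes in RPMI 1640 plus 10% human plasma, at 1% parasitemia and 2.5% hematocrit. At least five compound concentrations, each in triplicate. Growth measured as [3H]-hypoxanthine uptake relative to untreated parasites. IC50 derived from two independent experiments.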

[3] = Cytotoxicity against human HepG2 cells assessed as reduction in cell growth measured after 72 hrs by alamar blue assay; assay type: cell-based
Outline: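 HepG2 cells in phenol red-free RPMI-1640 with 10% FBS were seeded at 10⁴ cells/well. After 24 h they were exposed to five concentrations in triplicate for 72 h at 37 °C, 5% CO₂. AlamarBlue (20%) was added for 24 h, and absorbance was read at 570/600 nm. CC50 came from non-linear regression, two independent experiments. Gentian violet served as the cytotoxic control.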

[4] = Hemolytic activity in human erythrocytes measured after 1 hr by microtiter plate method; assay type: ADME, cell-based, Erythrocyte; settings: read-out: CC50
Outline: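 Fresh human O⁺ erythrocytes were washed three times in PBS and used at 1% hematocrit. Compounds dissolved in PBS were added in triplicate and incubated 1 h; saponin 1% v/v served as the full-lysis control. After centrifugation, haemoglobin released into the supernatant was read at 540 nm and hemolysis CC50 derived.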

[5] = test system: Hemozoin; test: Inhibition of beta-hematin formation measured after 24 hrs by spectrophotometry analysis
Outline: (§2)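 Haemin (0.5 mg/mL in 0.2 M NaOH) was mixed with 3 M sodium acetate, 17.4 M acetic acid and compound, tested at up to 2.5 mM. Incubation was 24 h at 37 °C. Pellets were washed with DMSO twice and water, dissolved in 0.1 M NaOH, and read at 405 nm. Inhibition was taken against a no-compound control, at least twice in triplicate. Chloroquine was the positive control. CQ index = IC50 CQ / IC50 compound.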

[6] = test system: Hemozoin; test: Potency index, ratio of chloroquine IC50 to test compound IC50 for inhibition of beta-hematin formation measured after 24 hrs by spectrophotometry analysis; outline: as §2
[7] = Selectivity index, ratio of CC50 for human HepG2 cells assessed as cell growth inhibition measured after 72 hrs by alamar blue assay to IC50 for chloroquine-resistant blood stage Plasmodium falciparum W2 infected in human erythrocytes assessed as parasite growth inhibition incubated for 24 hrs followed by [3H]-hypoxanthine addition and further incubated for 24 hrs followed by cooling and measured after 24 hrs by beta radiation counter analysis; assay type: toxicity, cell-based; settings: read-out: Ratio CC50/IC50
[8] = test system: Plasmodium berghei; test: Antimalarial activity against Plasmodium berghei NK65 infected in Swiss mouse assessed as decrease in parasitemia at 100 mg/kg, po qd administered via gavage for 4 consecutive days and measured up to 8 days by optical microscopy analysis; assay type: functional, organism-based; settings: time day <=8
Outline: (§3)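 Adult Swiss mice (4-6 weeks, n=5/group) inoculated i.p. with 10⁶ P. berghei NK65-infected red cells. Dosing began 1 h post-infection, once daily for 4 consecutive days by oral gavage or i.p. Vehicle was DMSO 20% in saline. Tail blood smears were taken on days 4–8, methanol-fixed, panoptic-stained and read by light microscopy. Inhibition = [(C−T)/C]×100 versus vehicle controls. Means ± SEM.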

[9] = test system: Plasmodium berghei; test: Antimalarial activity against Plasmodium berghei NK65 infected in Swiss mouse assessed as decrease in parasitemia at 100 mg/kg, ip qd administered via gavage for 4 consecutive days and measured up to 8 days by optical microscopy analysis; assay type: functional, organism-based; settings: time day <=8; outline: as §3
[10] = test system: Plasmodium berghei; test: Antimalarial activity against Plasmodium berghei NK65 infected in Swiss mouse assessed as increase in mouse survival at 100 mg/kg, po qd administered via gavage for 4 consecutive days and […] relative to control; assay type: functional, organism-based
Outline: (§4)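 Swiss mice (n=5/group) infected i.p. with 10⁶ P. berghei NK65 red cells, then treated 1 h later, once daily for 4 days, orally by gavage or i.p. Vehicle was DMSO in saline. Survival was followed to 30 days post-infection and compared with vehicle by Mantel-Cox test. One experiment of two replicates.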

[11] = test system: Plasmodium berghei; test: Antimalarial activity against Plasmodium berghei NK65 infected in Swiss mouse assessed as decrease in parasitemia at 25 to 50 mg/kg, ip qd administered via gavage for 4 consecutive days and measured up to 8 days by optical microscopy analysis; assay type: functional, organism-based; settings: dose 25-50 mg/kg, time day <=8; outline: as §3
[12] = test system: Plasmodium berghei; test: Antimalarial activity against Plasmodium berghei NK65 infected in Swiss mouse assessed as effect on mouse survival at 25 to 50 mg/kg, ip qd administered via gavage for 4 consecutive days and […] by optical microscopy analysis; assay type: functional, organism-based; settings: dose 25-50 mg/kg; outline: as §4
[13] = test system: Plasmodium berghei; test: Antimalarial activity against Plasmodium berghei NK65 infected in Swiss mouse assessed as decrease in parasitemia at 50 mg/kg, po qd administered via gavage for 4 consecutive days and measured up to 8 days by optical microscopy analysis; assay type: functional, organism-based; settings: time day <=8; outline: as §3
[14] = test system: Plasmodium berghei; test: Antimalarial activity against Plasmodium berghei NK65 infected in Swiss mouse assessed as increase in mouse survival at 50 mg/kg, po qd administered via gavage for 4 consecutive days and […] relative to control; assay type: functional
Outline: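 Swiss mice, 4–6 weeks, n=5 per group, infected i.p. with 10⁶ P. berghei NK65-infected red cells. Treated once daily for 4 consecutive days starting 1 h post-infection, dosed by oral gavage in 20% DMSO. Vehicle controls received DMSO in saline. Survival followed up to 30 days; Mantel-Cox test. One experiment of two replicates.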

Question: Which results are given for `O=C(N/N=C/c1ccc2c(c1)OCO2)c1nc(-c2ccc(O)cc2)no1`?
Answer: inhibition at 10 µg/mL [1]: 71.9%; IC50 [2]: 1500 nM; CC50 at 72 h [3]: > 200 µM; HC50 at 1 h [4]: > 100 µg/mL; IC50 [5]: 800 µM; Ratio IC50 [6]: 1

Question: For `O[C@@H](c1cc(C(F)(F)F)nc2c(C(F)(F)F)cccc12)[C@H]1CCCCN1` [(S,R)-MEFLOQUINE], which inhibition at 10 µg/mL [1] is on record?
Answer: 100%

Question: What about the IC50 [2] of the same molecule?
Answer: 40 nM

Question: What about the CC50 at 72 h [3] of the same molecule?
Answer: 11.8 µM

Question: What about the selectivity ratio at 72 h [7] of the same molecule?
Answer: 295

Question: Which inhibition at 10 µg/mL [1] does the source give for `O=C(N/N=C/C=C/c1ccccc1)c1nc(-c2ccc(O)cc2)no1` here?
Answer: 39.1%

Question: Which inhibition at 10 µg/mL [1] does the source give for `COc1cc(/C=N/NC(=O)c2nc(-c3ccc(F)cc3)no2)ccc1O` here?
Answer: 24.7%

Question: With `COc1ccc(-c2noc(C(=O)N/N=C/c3ccc(O)c(OC)c3)n2)cc1` as the molecule, how does the inhibition at 10 µg/mL [1] read?
Answer: 42.2%

Question: Which inhibition at 10 µg/mL [1] does the source give for `O=C(N/N=C/c1ccc2c(c1)OCO2)c1nc(-c2ccc(Br)cc2)no1` here?
Answer: 45.3%

Question: What does the source list for `COc1cc(/C=N/NC(=O)c2nc(-c3ccc(Br)cc3)no2)ccc1O`?
Answer: inhibition at 10 µg/mL [1]: 71.1%; IC50 [2]: 70 nM; CC50 at 72 h [3]: 16.9 µM; selectivity ratio at 72 h [7]: 241; HC50 at 1 h [4]: 33 µg/mL; IC50 [5]: 900 µM; Ratio IC50 [6]: 0.8; Activity [8]: inactive; Activity [9]: inactive; Activity [10]: inactive

Question: For `COc1ccc(-c2noc(C(=O)N/N=C/C=C/c3ccccc3)n2)cc1`, which inhibition at 10 µg/mL [1] is on record?
Answer: 26.1%

Question: Which inhibition at 10 µg/mL [1] does the source give for `O=C(N/N=C/C=C/c1ccccc1)c1nc(-c2ccc(Cl)cc2)no1` here?
Answer: 28.8%

Question: With `O=C(N/N=C/C=C/c1ccccc1)c1nc(-c2ccc([N+](=O)[O-])cc2)no1` as the molecule, how does the inhibition at 10 µg/mL [1] read?
Answer: 25.7%

Question: For `O=C(N/N=C/c1ccc2c(c1)OCO2)c1nc(-c2ccccc2)no1`, which inhibition at 10 µg/mL [1] is on record?
Answer: 27.5%

Question: With `COc1cc(/C=N/NC(=O)c2nc(-c3ccc(C)cc3)no2)ccc1O` as the molecule, how does the inhibition at 10 µg/mL [1] read?
Answer: 61.1%

Question: What about the IC50 [2] of the same molecule?
Answer: 120 nM

Question: And the CC50 at 72 h [3]?
Answer: 46.6 µM

Question: And the selectivity ratio at 72 h [7]?
Answer: 388

Question: And the HC50 at 1 h [4]?
Answer: > 100 µg/mL

Question: What about the IC50 [5] of the same molecule?
Answer: 600 µM

Question: And the Ratio IC50 [6]?
Answer: 1.3

Question: What about the Activity [8] of the same molecule?
Answer: inactive

Question: What about the Activity [9] of the same molecule?
Answer: inactive

Question: And the Activity [10]?
Answer: inactive

Question: For `COc1cc(/C=N/NC(=O)c2nc(-c3ccccc3)no2)ccc1O`, which inhibition at 10 µg/mL [1] is on record?
Answer: 55.4%

Question: For `O=C(N/N=C/c1ccc2c(c1)OCO2)c1nc(-c2ccc([N+](=O)[O-])cc2)no1`, which inhibition at 10 µg/mL [1] is on record?
Answer: 33.9%

Question: With `Cc1ccc(-c2noc(C(=O)N/N=C/c3ccc4c(c3)OCO4)n2)cc1` as the molecule, how does the inhibition at 10 µg/mL [1] read?
Answer: 21.9%

Question: For `O=C(N/N=C/C=C/c1ccccc1)c1nc(-c2ccccc2)no1`, which inhibition at 10 µg/mL [1] is on record?
Answer: 51%

Question: With `O=C(N/N=C/c1ccc2c(c1)OCO2)c1nc(-c2ccc(Cl)cc2)no1` as the molecule, how does the inhibition at 10 µg/mL [1] read?
Answer: 53%

Question: For `COc1cc(/C=N/NC(=O)c2nc(-c3ccc([N+](=O)[O-])cc3)no2)ccc1O`, which inhibition at 10 µg/mL [1] is on record?
Answer: 68.7%

Question: What about the IC50 [2] of the same molecule?
Answer: 200 nM

Question: What about the CC50 at 72 h [3] of the same molecule?
Answer: 14.8 µM

Question: What about the selectivity ratio at 72 h [7] of the same molecule?
Answer: 74

Question: What about the HC50 at 1 h [4] of the same molecule?
Answer: > 100 µg/mL

Question: What about the IC50 [5] of the same molecule?
Answer: > 2000 µM

Question: What about the Activity [11] of the same molecule?
Answer: Active

Question: And the Activity [12]?
Answer: inactive

Question: What does the source list for `CCN(CC)CCCC(C)Nc1ccnc2cc(Cl)ccc12` (stereo unspecified) [CHLOROQUINE]?
Answer: HC50 at 1 h [4]: > 100 µg/mL; IC50 [5]: 800 µM; Activity [13]: Active; Activity [14]: 100%

Question: Which inhibition at 10 µg/mL [1] does the source give for `O=C(N/N=C/c1ccc2c(c1)OCO2)c1nc(-c2ccc(F)cc2)no1` here?
Answer: 31.6%

Question: For `Cc1ccc(-c2noc(C(=O)N/N=C/C=C/c3ccccc3)n2)cc1`, which inhibition at 10 µg/mL [1] is on record?
Answer: 52.7%

Question: Which inhibition at 10 µg/mL [1] does the source give for `O=C(N/N=C/C=C/c1ccccc1)c1nc(-c2ccc(F)cc2)no1` here?
Answer: 34.3%

Question: With `COc1cc(/C=N/NC(=O)c2nc(-c3ccc(O)cc3)no2)ccc1O` as the molecule, how does the inhibition at 10 µg/mL [1] read?
Answer: 58.8%

Question: And the IC50 [2]?
Answer: 1900 nM

Question: And the CC50 at 72 h [3]?
Answer: > 200 µM

Question: What about the HC50 at 1 h [4] of the same molecule?
Answer: > 100 µg/mL

Question: What about the IC50 [5] of the same molecule?
Answer: > 2000 µM

Question: For `O=C(N/N=C/C=C/c1ccccc1)c1nc(-c2ccc(Br)cc2)no1`, which inhibition at 10 µg/mL [1] is on record?
Answer: 58.8%

Question: Which inhibition at 10 µg/mL [1] does the source give for `COc1cc(/C=N/NC(=O)c2nc(-c3ccc(Cl)cc3)no2)ccc1O` here?
Answer: 37%

Question: With `COc1ccc(-c2noc(C(=O)N/N=C/c3ccc4c(c3)OCO4)n2)cc1` as the molecule, how does the inhibition at 10 µg/mL [1] read?
Answer: 27.5%
